Where a chain is given by its changes, count along the chain named. Where two headings read alike, the source gives them in different places.
Key:
Format in all cases: cell-based
[1] = target: T1, CLC-0 E166N mutant (Torpedo marmorata, UniProt P21564, C212S/E166N); details: read-out: Apparent affinity (K1/2)
T1 sequence (P21564 1-805 E166N/C212S): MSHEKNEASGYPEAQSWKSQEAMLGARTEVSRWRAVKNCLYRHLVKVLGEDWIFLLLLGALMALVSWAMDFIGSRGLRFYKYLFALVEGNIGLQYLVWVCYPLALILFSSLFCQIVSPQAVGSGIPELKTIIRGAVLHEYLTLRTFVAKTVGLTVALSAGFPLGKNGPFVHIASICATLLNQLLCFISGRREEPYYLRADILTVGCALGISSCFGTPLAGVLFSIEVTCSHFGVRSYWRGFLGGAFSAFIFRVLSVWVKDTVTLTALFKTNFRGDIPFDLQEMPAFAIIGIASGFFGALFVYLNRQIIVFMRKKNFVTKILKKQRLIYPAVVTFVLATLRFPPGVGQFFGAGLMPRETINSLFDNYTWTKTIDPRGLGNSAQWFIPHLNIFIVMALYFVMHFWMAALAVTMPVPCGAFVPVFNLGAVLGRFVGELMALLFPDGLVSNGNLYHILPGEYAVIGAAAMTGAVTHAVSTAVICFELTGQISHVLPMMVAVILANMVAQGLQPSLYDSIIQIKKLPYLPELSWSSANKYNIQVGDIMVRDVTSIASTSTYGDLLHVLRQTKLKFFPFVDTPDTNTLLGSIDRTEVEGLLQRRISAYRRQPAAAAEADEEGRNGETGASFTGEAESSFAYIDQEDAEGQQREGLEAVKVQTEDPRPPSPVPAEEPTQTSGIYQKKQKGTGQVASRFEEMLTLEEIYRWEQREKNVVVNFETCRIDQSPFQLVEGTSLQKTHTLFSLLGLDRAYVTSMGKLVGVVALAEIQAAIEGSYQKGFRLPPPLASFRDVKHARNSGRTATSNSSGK
How it was run: (§1)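 CLC-0 mutants in the C212S background were transfected into HEK293 cells with lipofectamine and recorded 1–3 d later as excised inside-out patches. Both sides held 130 mM NaCl, 5 mM MgCl2, 10 mM HEPES and 1 mM EGTA, pH 7.4. CPA was perfused continuously onto the cytoplasmic face. Steady-state current over the last 10 ms was normalized to bracketing blocker-free controls and fitted to a Langmuir function for K1/2. Values are mean ± SEM of ~4–6 patches.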

[2] = target: T2, CLC-0 E166C mutant (E127/K519) (Torpedo marmorata, UniProt P21564, C212S/E166C); details: for IC50: read-out: Apparent affinity (K1/2)
T2 sequence (P21564 1-805 E166C/C212S): T1 sequence (P21564 1-805 E166N/C212S) with N166C
How it was run: as §1

[3] = target: T3, CLC-0 E166W mutant (Torpedo marmorata, UniProt P21564, C212S/E166W); details: read-out: Apparent affinity (K1/2)
T3 sequence (P21564 1-805 E166W/C212S): T1 sequence (P21564 1-805 E166N/C212S) with N166W
How it was run: as §1

Structure (SMILES) | IC50 ([1]; −40 mV) | IC50 ([1]; −60 mV) | IC50 ([1]; −80 mV) | IC50 ([1]; −100 mV) | IC50 ([1]; −120 mV) | IC50 ([1]; −140 mV) | IC50 ([1]; −160 mV) | IC50 ([2]; −40 mV) | IC50 ([2]; −60 mV) | IC50 ([2]; −80 mV) | IC50 ([2]; −100 mV) | IC50 ([2]; −120 mV) | IC50 ([2]; −140 mV) | IC50 ([2]; −160 mV) | IC50 ([3]; −80 mV) | IC50 ([3]; −100 mV) | IC50 ([3]; −120 mV) | IC50 ([3]; −140 mV) | IC50 ([3]; −160 mV) | further results
CCCCCCCC(=O)O [octanoate] | 4930 ± 180 µM | 2550 ± 47 µM | 1340 ± 29 µM | 694 ± 18 µM | 380 ± 9 µM | 212 ± 4 µM | 125 ± 2 µM | 88.5 ± 17.1 µM | 43.1 ± 6.4 µM | 20.7 ± 3.4 µM | 10.2 ± 1.8 µM | 5.6 ± 1.1 µM | 3.5 ± 0.8 µM | 2 ± 0.5 µM | 19200 ± 3300 µM | 13000 ± 2000 µM | 8600 ± 1300 µM | 5530 ± 870 µM | 3500 ± 590 µM | 
O=C(O)COc1ccc(Cl)cc1 [CPA, p-chlorophenoxy acetate] | 9750 ± 570 µM | 5780 ± 220 µM | 3270 ± 90 µM | 1850 ± 40 µM | 1060 ± 20 µM | 620 ± 20 µM | 380 ± 10 µM | 581 ± 94 µM | 349 ± 15 µM | 186 ± 7 µM | 104 ± 3 µM | 61 ± 2 µM | 38 ± 1 µM | 26 ± 1 µM | 6660 ± 980 µM | 3490 ± 410 µM | 1860 ± 220 µM | 970 ± 130 µM | 550 ± 70 µM | block of current ([2]; 0.3 mM CPA, −160 mV): > 90%; apparent koff ([2]; −160 mV): 17.2 s⁻¹; apparent kon ([2]; −160 mV): 630000 M⁻¹ s⁻¹; IC50 ([3]; −60 mV): 13200 ± 2100 µM

— article PMC2606940 (The Journal of General Physiology, 2009)
